Like-named read-outs stand apart in the source and are kept apart here.
Experiments:
[1] = system: CCRF-CEM human leukemia cell lines; settings: read-out: IC50, cell-based growth inhibition; reported as low as; cited from earlier work
[2] = system: CCRF-CEM human leukemia cell lines; assay: Growth inhibition assay, CCRF-CEM; assay type: cell-based
[3] = biological target: recombinant human aminoimidazole carboxamide ribonucleotide transformylase (hAICAR Tfase) (Homo sapiens, UniProt P31939); assay: hAICAR Tfase enzyme inhibition assay; assay type: biochemical
Sequence of recombinant human aminoimidazole carboxamide ribonucleotide transformylase (hAICAR Tfase) (P31939 whole entry): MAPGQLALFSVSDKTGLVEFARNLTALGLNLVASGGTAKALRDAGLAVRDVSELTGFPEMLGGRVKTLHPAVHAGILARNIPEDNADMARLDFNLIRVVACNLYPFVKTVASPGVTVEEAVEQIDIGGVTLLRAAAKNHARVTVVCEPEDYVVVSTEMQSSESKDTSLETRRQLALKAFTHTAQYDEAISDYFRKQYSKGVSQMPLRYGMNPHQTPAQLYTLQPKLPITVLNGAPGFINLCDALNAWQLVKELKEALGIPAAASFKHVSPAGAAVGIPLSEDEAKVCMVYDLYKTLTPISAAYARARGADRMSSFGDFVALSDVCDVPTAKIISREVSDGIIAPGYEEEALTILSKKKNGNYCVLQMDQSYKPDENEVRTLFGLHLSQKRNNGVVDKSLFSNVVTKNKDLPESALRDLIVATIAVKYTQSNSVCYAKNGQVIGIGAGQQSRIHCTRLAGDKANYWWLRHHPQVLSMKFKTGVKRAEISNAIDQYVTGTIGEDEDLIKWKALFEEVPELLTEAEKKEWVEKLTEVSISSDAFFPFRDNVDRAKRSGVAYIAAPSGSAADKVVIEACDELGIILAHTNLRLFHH
Outline: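 Recombinant human enzyme; method otherwise follows earlier work. Reaction kinetics followed for 2 min after initiation. Ki obtained from Dixon plots.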

CCRF-CEM/FPGS^- = assay: Growth inhibition assay, FPGS-deficient mutant cells; assay type: cell-based, human; settings: read-out: CCRF-CEM/FPGS^- IC50, (−) T, (−) H
[4] = alleviated by folic acid co-supplementation; cited from earlier work
CCRF-CEM/MTX = assay: Growth inhibition assay, RFC-deficient mutant cells; assay type: cell-based, human; settings: read-out: CCRF-CEM/MTX IC50, (−) T, (−) H
[5] = system: solid murine and human tumors; settings: tumors that did not respond to methotrexate; cited from earlier work
GAR Tfase = settings: read-out: Ki, GAR Tfase; cited from earlier work
[6] = system: anti-folate resistant human leukemia cell lines; settings: cited from earlier work
[7] = read-out: CCRF-CEM IC50, (+) T, (−) H, with thymidine, no hypoxanthine
[8] = read-out: CCRF-CEM IC50, (−) T, (+) H, no thymidine, with hypoxanthine
[9] = read-out: CCRF-CEM IC50, (−) T, (−) H, Table 1, no thymidine, no hypoxanthine
[10] = read-out: Inhibition Ki, hAICAR Tfase, Dixon plots
[11] = read-out: CCRF-CEM IC50, (−) T, (−) H, Table 2, parent cell line

SMILES	IC50 [2, 7]	IC50 [2, 8]	IC50 [2, 9]	IC50 (CCRF-CEM/MTX)	Ki [3, 10]	IC50 (CCRF-CEM/FPGS^-; FPGS-deficient mutant)	further results
Nc1nc2c(c(=O)[nH]1)C[C@@H](CCc1ccc(C(=O)N[C@@H](CCC(=O)O)C(=O)O)cc1)CN2 [3 Lometrexol, Lometrexol]							IC50 [1]: 2.9 nM; IC50 ([2]; Homo sapiens, CCRF-CEM, read-out: CCRF-CEM IC50, (−) T, (+) H): > 10000 nM; Ki [3]: > 100000 nM; IC50 (CCRF-CEM/FPGS^-; Homo sapiens, CCRF-CEM): > 10000 nM; Adverse effect in patients [4]: some patients suffered cumulative myelosuppression
CS[C@H](CCCc1c(N)nc(N)[nH]c1=O)c1ccc(C(=O)NC(CCC(=O)O)C(=O)O)cc1 (stereo partly drawn) [10R-8, 10R-methylthio-DDACTHF]	80 nM	> 10000 nM	80 nM	70 nM	> 100000 nM		IC50 ([2]; read-out: IC50, CCRF-CEM growth inhibition): 80 nM
CS[C@@H](CCCc1c(N)nc(N)[nH]c1=O)c1ccc(C(=O)NC(CCC(=O)O)C(=O)O)cc1 (stereo partly drawn) [10S-7, 10S-methylthio-DDACTHF]	70 nM	> 10000 nM	50 nM	60 nM	> 100000 nM	5000 nM	IC50 [2, 11]: 60 nM
Nc1nc(N)c(CCCCc2ccc(C(=O)NC(CCC(=O)O)C(=O)O)cc2)c(=O)[nH]1 (stereo not shown) [DDACTHF]	3600 nM	> 10000 nM	2700 nM	> 100000 nM	20000 nM	> 10000 nM	IC50 [2, 11]: 2700 nM
Nc1nc2c(c(=O)[nH]1)CC(CCc1ccc(C(=O)N[C@@H](CCC(=O)O)C(=O)O)cc1)CN2 (stereo partly shown) [DDATHF, 5,10-dideaza-5,6,7,8-tetrahydrofolic acid]							In vivo antitumor effect [5]: effective in vivo against solid murine and human tumors
Nc1nc2ccc(CC(C=O)c3ccc(C(=O)N[C@@H](CCC(=O)O)C(=O)O)cc3)cc2c(=O)[nH]1 (stereo partly shown) [compound 4, 10-formyl-TDAF]							Ki (GAR Tfase): 260 nM
Nc1nc(N)c(CCCC(C(=O)C(F)(F)F)c2ccc(C(=O)N[C@@H](CCC(=O)O)C(=O)O)cc2)c(=O)[nH]1 (stereo partly shown) [compound 5, 10-CF3CO-DDACTHF]	17 nM	> 10000 nM	16 nM		> 100000 nM	> 10000 nM	Ki (GAR Tfase): 15 nM
COc1cc(NCc2ccc3nc(N)nc(N)c3c2C)cc(OC)c1OC [neutrexin (trimetrexate), trimetrexate]							Sensitivity of resistant cells with 90–99% loss of FPGS activity [6]: marked hypersensitivity
